# This is a sample that favours compounds with a hit; in the whole collection about 4.7% have one here.
# ADAM17 inh: ADAM17 inhibitors, primary screen, biochemical, QFRET | actives 0.83% (n = 370,000) | Disintegrin and metalloproteinase domain-containing protein 17 (Homo sapiens), P78536 | recombinant ADAM17, EDANS/DABCYL FRET peptide cleavage | AID 720648, 2013 | inhibition, % at 6.95 µM;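 active means inhibition above the mean of compounds lying between control limits plus 3 SD, set per campaign, cut at about 8.5% in these data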;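 further: 0% = DMSO-only wells as the low control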
# SKN-1 inh: suppressors of acrylamide-induced Pgst-4::GFP reporter in worms, primary screen, SKN-1 inhibitor project, whole organism, uHTS, GFP/RFP fluorescence ratio, strain VP596; actives 0.49% (n = 360,000); C. elegans VP596 Pgst-4::GFP/RFP ratio, 24 h; AID 624304, 2012; inhibition, % at 21.8 µM;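 active means interference check ratio from 0.5 to 1.5 plus GFP to RFP signal ratio inhibition reaching or exceeding a fixed threshold, cut at about 30% in these data, passing the limit was not always enough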
# NR3A LBD binder: binders of NR3A ligand-binding domain, primary screen, biophysical, differential scanning fluorimetry, uHTS. Glutamate receptor ionotropic, NMDA 3A (GRIN3A) ligand-binding domain. NR3A LBD differential scanning fluorimetry, Tm shift; 0% = protein alone, 100% = glycine-bound protein. Tm shift relative to glycine control, % at 25 µM. actives 2.5% (n = 340,000). AID 1259313, 2017;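 active means melting temperature shift of at least 10% of the positive control shift, at one fixed dose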
# MPTP inh: mitochondrial permeability transition pore inhibitors, primary screen, biochemical, isolated mouse mitochondria, absorbance. Ca2+ swelling absorbance, 30 min. inhibition, % at 10 µM. actives 1.4% (n = 360,000);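 active means inhibition of 50% or more, scaled per plate between neutral and stimulator controls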;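 further: 0% = DMSO wells given calcium and 100% = 1 mM EGTA wells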
# ADAM10 inh: human ADAM10 inhibitors, primary screen, biochemical, QFRET, HTS. Disintegrin and metalloproteinase domain-containing protein 10 (Homo sapiens), O14672. recombinant ADAM10, EDANS/DABCYL FRET peptide cleavage, 3 h. inhibition, % at 7 µM. actives 0.62% (n = 370,000);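 active means inhibition above a per-campaign cutoff equal to the mean of compounds falling between control-based bounds plus 3 SD, cut at about 20% in these data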;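 further: 0% = DMSO wells while the 100% control is not disclosed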
# Target sequence (O14672 214-748 limits assumed): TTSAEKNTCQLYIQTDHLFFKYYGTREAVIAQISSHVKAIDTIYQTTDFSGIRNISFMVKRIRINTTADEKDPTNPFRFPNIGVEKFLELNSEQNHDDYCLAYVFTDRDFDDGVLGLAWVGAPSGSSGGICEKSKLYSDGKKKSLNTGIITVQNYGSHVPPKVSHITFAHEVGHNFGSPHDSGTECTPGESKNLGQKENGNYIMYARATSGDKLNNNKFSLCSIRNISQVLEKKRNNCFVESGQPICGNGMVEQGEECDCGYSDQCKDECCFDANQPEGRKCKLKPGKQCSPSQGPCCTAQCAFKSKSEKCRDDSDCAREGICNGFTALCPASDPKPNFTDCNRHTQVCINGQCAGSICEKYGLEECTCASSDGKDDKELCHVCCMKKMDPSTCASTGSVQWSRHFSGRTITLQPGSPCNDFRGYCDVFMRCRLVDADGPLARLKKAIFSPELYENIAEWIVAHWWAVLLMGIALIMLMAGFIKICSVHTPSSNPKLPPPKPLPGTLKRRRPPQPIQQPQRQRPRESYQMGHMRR
# MT1-MMP act inh: blockers of MT1-MMP proenzyme processing, primary screen, HT1080 RFP-PRO-GFP cells, GFP/RFP fluorescence | GFP/RFP ratio fluorescence, overnight; percent of plate control window, DMSO zero | AID 651647, 2012 | Matrix metalloproteinase-14 (Homo sapiens), P50281 | GFP/RFP ratio change, % at 20 µM | actives 0.061% (n = 360,000);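 active means GFP/RFP ratio change of at least 30% with cell ATP level not reduced by more than half and red fluorescence within 50% of control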
#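 Compound: 20 µM single dose, 1% DMSO / System: HT1080 RFP-PRO-GFP cells / Controls: DMSO and RFP-L50D-GFP cell wells / Read-out basis: GFP/RFP fluorescence ratio / Schedule: overnight compound exposure at 37 °C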
# The depositor's hits bear a star; x = no result shown.
SMILES,ADAM17 inh,SKN-1 inh,NR3A LBD binder,MPTP inh,ADAM10 inh,MT1-MMP act inh
C=C(C)c1cccc(C(C)(C)NC(=O)N2CCOCC2)c1,-2,9,1,-1,5,6
O=C(N/N=C/c1cccs1)c1c[nH]c2ccccc12,-1,10,14*,1,11,-3
NC(N)=NCCCC(NC(=O)c1ccccc1)C(=O)Nc1ccc([N+](=O)[O-])cc1 (centres undefined),-2,8,16*,1,-2,-1
Cc1ccc(C)c(S(=O)(=O)N2CCN(C(=O)c3ccc(-n4cncn4)c([N+](=O)[O-])c3)CC2)c1,3,-1,3,-1,10,-4
Cc1cccc(NC(=O)c2oc(=O)c3ccccc3c2-c2ccccc2)c1C,-4,-2,16*,8,-2,1
CCO[C@H]1OC(C(=O)N2CCN(Cc3ccccc3)CC2)=C[C@@H](C)[C@@H]1CCCO,-4,0,-1,-1,5,-2
CNc1oc(/C=C/c2cccc(OC)c2)nc1C#N,x,-6,23*,0,x,6
Cc1cccc(NC(=O)CSc2nc3nc4c(cc3c(=O)n2-c2ccccc2)CCCC4)c1,-5,3,19*,1,1,4
C=CCNC(=O)N1CCc2[nH]c3ccc(F)cc3c2C1,-1,-4,0,1,-6,-2
Cc1ccccc1Cn1c(=N)n(CC(O)c2ccco2)c2ccccc21 (centres undefined),-4,-2,-1,-2,-5,3
O=C(CC[C@H]1O[C@@H](n2cnc3c(NC(=O)c4ccccc4)ncnc32)[C@H](O)[C@@H]1O)NCC1CCCO1 (some centres undefined),-4,14,x,-1,-2,3
CCN(CCCNC(=O)CC(C(=O)N1CCc2ccccc21)n1ccnc1)c1cccc(C)c1 (centres undefined),1,38*,0,-1,7,-1
N#Cc1c(NC(=O)c2ccncc2)sc2c1CCC2,x,11,1,0,x,-3
CCOC(=O)C(=O)Nc1nnc(SCc2ccc(F)cc2)s1,-3,7,22*,4,0,-1
Fc1ccc(CSc2nnc(-c3ccncc3)o2)cc1,-4,16,0,-1,-5,-11
O=C(CCCOc1ccc(Cl)cc1Cl)N/N=C/c1ccccc1O,0,0,18*,34,3,-5
O=[N+]([O-])c1cccnc1NCCc1c[nH]c2ccccc12,0,-5,1,0,-4,7
Cc1ccc(C)c(S(=O)(=O)NCCOC(=O)Nc2sc(=S)n(C)c2C)c1,2,11,-4,0,-3,-1
Cc1ccc(/C=N/NC(=O)c2nnn(-c3nonc3N)c2CN(C)c2ccccc2)s1,-2,22,18*,-2,0,2
O=C1N=c2ccccc2=C1c1sc(=S)n(Cc2ccccc2Cl)c1O,1,-3,19*,17,4,7
CCOC(=O)c1cccc(NC(=O)Nc2ccc(OCC)cc2)c1,0,11,20*,12,3,5
COc1ccc(NS(=O)(=O)c2ccc3nc(COc4ccc5ccccc5c4)[nH]c3c2)cc1,8,12,25*,39,18,2
CC1CCCCC12NC(=O)N(CC(=O)Nc1ccc3c(c1)OCO3)C2=O (centres undefined),0,-10,x,-2,-24,-2
COc1ccc(C2Nc3ccccc3C(=O)N2c2ccccc2)cc1CSc1ccccn1 (centres undefined),-123,4,18*,0,-421,12
O=C(N=C1N=C2C=CC(Br)=CN2Cc2ccccc21)c1ccc([N+](=O)[O-])cc1[N+](=O)[O-],9.1*,60*,-2,1,18,-4
SMILES,ADAM17 inh,SKN-1 inh,NR3A LBD binder,MPTP inh,ADAM10 inh,MT1-MMP act inh
CCCn1c(SCC(=O)Nc2nnc(C(C)C)s2)nc2c1c(=O)n(C)c(=O)n2C,1,-1,-1,3,1,9
O=C(Nc1ccncc1)c1cncc(Br)c1,-2,20,11*,-2,-7,-8
C/C(N)=C(/C#N)C(=O)CSc1nc2cc(Cl)ccc2c(=O)n1Cc1ccco1,-7,1,-2,-1,-8,-6
Cc1ccc(C(=O)N/N=C/c2ccc([N+](=O)[O-])s2)cc1,-3,9,0,-28,-9,3
C/C(=N\Nc1cccc([N+](=O)[O-])c1)c1ccccc1O,7,0,31*,1,8,5
CCN(CC)S(=O)(=O)c1ccc2oc(C(=O)NCc3ccc(F)cc3)c(C)c2c1,8.8*,-3,-9,2,22*,-9
COc1ccccc1Cc1nc(-c2ccncc2)no1,-5,4,-13,2,-4,2
CNCC(=O)N1CCN(c2ncc(C(F)(F)F)cc2Cl)CC1,-1,-3,-1,0,-2,0
Cn1c(C(=O)N2CCN(c3ccc(Cl)cc3)CC2)cc2c(=O)[nH]c3ccccc3c21,0,1,-1,1,-2,10
COc1ccc(NC(=O)c2ccccc2NS(=O)(=O)c2ccc(CNC(C)=O)cc2)c(OC)c1,-1,-10,-7,-2,-5,-1
O=C(c1ccccc1)c1sc(Nc2ccc3c(c2)OCO3)nc1-c1ccccc1,0,14,x,3,-16,-6
NS(=O)(=O)c1ccc(CNC(=O)/C=C/c2cccc(Cl)c2)cc1,0,4,-1,0,5,2
O=C(N/N=C/c1ccc(-c2ccc(Br)cc2)o1)c1ccc2c(c1)OCO2,-161,-16,11*,2,-20,-7
CC(OC(=O)c1ccc(NS(=O)(=O)c2ccc3[nH]c(=O)[nH]c3c2)cc1)C(=O)Nc1ccc(Cl)cc1 (centres undefined),4,8,15*,1,11,4
C=CCn1c(N)c(C(=O)Nc2ccc(C)c(C)c2)c2nc3ccccc3nc21,-2,40*,24*,3,-3,-5
COc1cccc(-c2nc(C#N)c(N3CCN(C(=O)c4ccco4)CC3)o2)c1,-36,2,11*,0,-146,-4
CCOc1ccc(N2C(=O)Nc3ccc(Br)cc3C2(O)C(=O)NCCCN(C)C)cc1 (centres undefined),-2,-1,12*,0,-3,0
OCCN1CCSC1=S,-1,11,0,-1,-12,-1
NC(=O)c1c(/N=C/c2cccnc2)sc2c1CCCC2,-7,9,11*,-1,-11,3
CC(C)(C)c1cc(NC(=O)c2ccc(OC3CCCC3)cc2)no1,-3,1,15*,2,-8,4
O=C(Nc1ccc2oc(=O)ccc2c1)c1ccc(-c2cccc([N+](=O)[O-])c2)o1,-3,12,35*,4,0,-11
CC1=NC(=O)C(N=Nc2cccc(C(=O)O)c2)N1c1ccccc1 (centres undefined),-3,1,5,-1,-14,3
CCOCC(O)CNC(=O)c1ccc(OC2CCN(C(=O)c3cccnc3)CC2)cc1 (centres undefined),-3,2,1,-1,5,-4
COc1ccc(-c2csc(NC(C)c3nc4cc(Cl)c(N5CCCCC5)cc4n3CCOCCO)n2)cc1 (centres undefined),2,13,-5,3,15,3

# Screening data (PubChem BioAssay)
